# Tests used:
# Format in all cases: functional
# [1] = system: Mus musculus; assay: Trypanocidal Activity at I.C.E. value 0.44 when administered subcutaneously.
# Method in brief: (§1)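 Blood-stage T. rhodesiense infection came from a standard inoculum lethal to all untreated mice. Drug was given by subcutaneous injection to groups of five mice. Survival beyond 30 days counted as cure. […] Sub-curative doses scored 0, and data were normalized at each dose.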
# [2] = system: Mus musculus; assay: Trypanocidal Activity at I.C.E. value 0.25 when administered perorally.
# [3] = system: Mus musculus; assay: Trypanocidal Activity at I.C.E. value 0.42 when administered perorally.
# [4] = system: Mus musculus; assay: Trypanocidal Activity at I.C.E. value 0.45 when administered subcutaneously.; method in brief: as §1
# [5] = system: Trypanosoma brucei rhodesiense; assay: In Vitro measurement of inhibition of thymidine uptake in cell culture of Trypanosoma rhodesiense; conditions: read-out: ID50 (the source's name)
# Method in brief: (§2)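 Parasites harvested from infected rats and incubated 3 h across a drug concentration series, usually 0.1–100 µg/mL. Incorporation of radiolabeled thymidine measured. ID50 is the concentration (µg/mL) producing 50% inhibition.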
# [6] = system: Trypanosoma brucei rhodesiense; assay: In Vitro measurement of inhibition of leucine uptake in cell culture of Trypanosoma rhodesiense; conditions: read-out: ID50 (the source's name)
# Method in brief: (§3)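 Trypanosomes harvested from infected rats, cultured 3 h with several concentrations of drug, usually 0.1–100 µg/mL. Radiolabeled L-leucine uptake measured. ID50 is the concentration in µg/mL giving 50% inhibition of incorporation.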
# [7] = system: Mus musculus; assay: Trypanocidal Activity at I.C.E. value 0.44 when administered perorally.
# [8] = system: Mus musculus; assay: Trypanocidal Activity at I.C.E. value 0.90 when administered subcutaneously.
# [9] = system: Mus musculus; assay: Trypanocidal Activity at I.C.E. value 0.64 when administered perorally.
# [10] = system: Mus musculus; assay: Trypanocidal Activity at I.C.E. value 0.39 when administered subcutaneously.; method in brief: as §1
# [11] = system: Trypanosoma brucei rhodesiense; assay: In Vitro measurement of inhibition of Leucine uptake in cell culture of Trypanosoma rhodesiense.; conditions: read-out: ID50 (the source's name); method in brief: as §3
# [12] = system: Trypanosoma brucei rhodesiense; assay: In Vitro measurement of inhibition of thymidine uptake in cell culture of Trypanosoma rhodesiense.; conditions: read-out: ID50 (the source's name); method in brief: as §2
# [13] = system: Mus musculus; assay: Trypanocidal Activity at I.C.E. value 0.80 when administered subcutaneously.
# Method in brief: (§4)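 Mice, in groups of five per dose, were given a standard inoculum of blood-stage T. rhodesiense that is lethal to all untreated controls, then dosed subcutaneously. Usually 11 dose levels were used (2^n × 0.42 mg/kg).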
# [14] = system: Mus musculus; assay: Trypanocidal Activity at I.C.E. value 0.71 when administered subcutaneously.; method in brief: as §4
# [15] = system: Mus musculus; assay: Trypanocidal Activity at I.C.E. value 0.32 when administered perorally.
# [16] = system: Mus musculus; assay: Trypanocidal Activity at I.C.E. value 0.24 when administered subcutaneously; method in brief: as §1
# [17] = system: Mus musculus; assay: Trypanocidal Activity at I.C.E. value 0.61 when administered subcutaneously.; method in brief: as §4
# [18] = system: Mus musculus; assay: Trypanocidal Activity at I.C.E. value 0.35 when administered subcutaneously.; method in brief: as §1
# [19] = system: Trypanosoma brucei rhodesiense; assay: In Vitro measurement of inhibition of leucine uptake in cell culture of Trypanosoma rhodesiense.; conditions: read-out: ID50 (the source's name); method in brief: as §3
# [20] = system: Mus musculus; assay: Trypanocidal Activity at I.C.E. value 0.59 when administered subcutaneously.; method in brief: as §4
# [21] = system: Mus musculus; assay: Trypanocidal Activity at I.C.E. value 0.23 when administered perorally.
# [22] = system: Mus musculus; assay: Trypanocidal Activity at I.C.E. value 0.50 when administered perorally.
smiles,measurement,setting,value
Br.CC/N=C(\NCC)N/N=C/c1ccc(OCc2cn3ccccc3[n+]2C)cc1.[Br-],CD50,[1],0.8 mg/kg
same,CD50,[2],106 mg/kg
C[n+]1cccc(COc2ccc(/C=N/NC(=N)N)cc2)c1.Cc1ccc(S(=O)(=O)O)cc1.Cc1ccc(S(=O)(=O)[O-])cc1,CD50,[3],26 mg/kg
same,CD50,[4],0.8 mg/kg
same,IC50,[5],1.8 µg/mL
same,IC50,[6],> 10 µg/mL
Br.Cc1cccc2n1cc(/C=C/c1ccc(/C=N/NC(=N)N3CCCC3)cc1)[n+]2C.[Br-],CD50,[7],53 mg/kg
same,CD50,[8],0.4 mg/kg
Br.C[n+]1c(-c2ccc(/C=N/NC(=N)N3CCCC3)cc2)cn2ccccc21.[Br-],CD50,[9],6.6 mg/kg
same,CD50,[10],0.06 mg/kg
same,IC50,[11],0.6 µg/mL
same,IC50,[12],0.6 µg/mL
Br.CC/N=C(\NCC)N/N=C/c1ccc(/C=C/c2cn3ccccc3[n+]2C)cc1.[Br-],CD50,[13],0.4 mg/kg
Br.CCCCNC(=N)N/N=C/c1ccc(-c2cn3ccc(C)cc3[n+]2C)cc1.[Br-],CD50,[14],0.4 mg/kg
same,CD50,[15],26 mg/kg
Br.C/N=C(/N/N=C/c1ccc(-c2cn3ccccc3[n+]2C)cc1)SC.[Br-],CD50,[16],26 mg/kg
CCNC(=N)N/N=C/c1ccc(/C=C/c2n(C)cc[n+]2C)cc1.Cc1ccc(S(=O)(=O)O)cc1.Cc1ccc(S(=O)(=O)[O-])cc1,CD50,[17],0.11 mg/kg
Br.CCN(CC)C(=N)N/N=C/c1ccc(-c2cn3ccccc3[n+]2C)cc1.[Br-],CD50,[18],0.2 mg/kg
same,IC50,[19],1 µg/mL
same,IC50,[12],1.1 µg/mL
Br.Cn1c[n+](Cc2ccc(/C=N/NC3=NCCCN3)cc2)c2ccccc21.[Br-],CD50,[20],1.6 mg/kg
same,CD50,[21],106 mg/kg
C[n+]1c(-c2ccc(/C=N/NC(=N)N)cc2)cn2cc(Cl)ccc21.Cc1ccc(S(=O)(=O)O)cc1.Cc1ccc(S(=O)(=O)[O-])cc1,CD50,[10],1.6 mg/kg
same,CD50,[22],13 mg/kg
